Results gathered from unrelated publications.
Target: Serine/threonine-protein kinase PAK 6 (PAK6, Homo sapiens, UniProt Q9NQU5)

| SMILES | read-out | mode | technique | concentration | endpoint | result |
| --- | --- | --- | --- | --- | --- | --- |
| CN(C)c1nccc(-c2cnn3ncccc23)n1 | binding |  |  | 1 µM | remaining binding | 100% |
| O=C1NC(=O)c2cc(Nc3ccc(F)cc3)c(Nc3ccc(F)cc3)cc21 | cell-free assay |  |  | 0.5 µM | remaining signal | 106% |
| CCCOc1ccc([C@@H]2[C@@H](C(=O)O)[C@H](c3ccc4c(c3)OCO4)CN2CC(=O)Nc2c(CC)cccc2CC)cc1 | cell-free assay |  | competition with immobilised ligand | 1 µM | remaining binding | 83% |
| Cc1sc(C(=O)NC2COC2)cc1-n1cc(NC(=O)Nc2c(F)cccc2Cl)cn1 | enzyme activity | inhibitor |  | 10 µM | remaining activity | 99.9% |
| CNC(=O)c1cc(Oc2ccc(NC(=O)Nc3ccc(Cl)c(C(F)(F)F)c3)cc2)ccn1 | enzyme activity | inhibitor |  | 0.3 µM | inhibition | -33% |
| Cc1ccc(Nc2nccc(N(C)c3ccc4c(C)n(C)nc4c3)n2)cc1S(N)(=O)=O | cell-free assay | inhibitor |  | 0.5 µM | remaining signal | 105% |
| O=C(NCc1ncc(C(F)(F)F)cc1Cl)c1ccc2c(c1)C1(CCS(=O)(=O)CC1)[C@H](C1CC1)N2S(=O)(=O)c1ccc(F)cc1 | cell-free assay |  | competition with immobilised ligand | 1 µM | remaining binding | 100% |
| Nc1nc(Nc2ccccc2)sc1C(=O)c1c(F)cccc1F | enzyme activity | inhibitor |  | 10 µM | remaining activity | 87% |
| COc1cc2ncnc(Nc3ccc(Oc4ccccc4)c(C)c3C)c2cc1OC | enzyme activity | inhibitor |  | 1 µM | inhibition | -6% |
| CCN(CC)c1ccc(C2=NNC(=O)CC2C)cc1[N+](=O)[O-] (centres unmarked) | enzyme activity | inhibitor |  | 10 µM | remaining activity | 126% |
| COc1cc(Nc2cnc(C#N)c(O[C@H](C)CN(C)C)n2)ncc1-c1cnn(C)c1 | enzyme activity | inhibitor | radiometric | 1 µM | remaining activity | 77% |
| O=C1CCc2cc(Nc3cc(OC4CCOCC4)c([N+](=O)[O-])cc3Cl)ccc2N1 | cell-free assay |  | competition with immobilised ligand | 1 µM | remaining binding | 86% |
| CCN(CC)CCNC(=O)c1c(C)[nH]c(/C=C2\C(=O)Nc3ccc(F)cc32)c1C | enzyme activity | inhibitor |  | 10 µM | inhibition | 29% |
| Cc1ccc(NC(=O)c2ccc(CN3CCN(C)CC3)cc2)cc1Nc1nc(-c2cccnc2)cs1 | cell-free assay |  |  | 0.5 µM | remaining signal | 101% |
| O=C(Nc1cnn(-c2csc(C(=O)NC3COC3)c2)c1)Nc1ccccc1Cl | enzyme activity | inhibitor |  | 5 µM | remaining activity | 131% |
| O=C(NCCCC1CCCCC1)c1ccc(CNC(=O)c2cnn(-c3ccccc3)c2C(F)(F)F)cc1 | cell-free assay |  | competition with immobilised ligand | 0.1 µM | remaining binding | 100% |
| CC(C)(C)c1nc2c(s1)c1nc(N)ncc1c1ccc(NS(=O)(=O)c3c(F)cccc3F)c(F)c12 | enzyme activity | inhibitor | radiometric | 1 µM | remaining activity | 89% |
| Cn1c(=O)n(-c2ccc(C(C)(C)C#N)cc2)c2c3cc(-c4cnc5ccccc5c4)ccc3ncc21 | enzyme activity | inhibitor |  | 10 µM | remaining activity | 105% |
| Nc1ncnc2occ(-c3ccc(NC(=O)Nc4cc(C(F)(F)F)ccc4F)cc3)c12 | cell-free assay | inhibitor |  | 20 µM | remaining signal | 53% |
| CC/C(=N\NC(=O)NCc1cccc(O)c1)c1ccc(O)c(C)c1O | enzyme activity | inhibitor |  | 0.1 µM | inhibition | 1.5% |
| O=C(O)[C@@H]1[C@@H](Cn2nnc3ccccc3c2=O)CC[C@H]1C(=O)c1ccc(OCCC2CCOCC2)cc1 | cell-free assay |  | competition with immobilised ligand | 1 µM | remaining binding | 99% |
| Nc1nc(NC2CCCCC2)sc1C(=O)c1ccccc1 | enzyme activity | inhibitor |  | 10 µM | remaining activity | 93% |
| FC(F)(F)Oc1cccc(-c2cnc3ccc(-c4ccncc4)nn23)c1 | enzyme activity | inhibitor | radiometric | 5 µM | activity vs control | 90% |
| CCOCCn1cc(C(=O)Nc2ccc(-n3nc(-c4cccnc4)cc3C(F)(F)F)cn2)ccc1=O | cell-free assay |  | competition with immobilised ligand | 1 µM | remaining binding | 100% |
| COc1cc(/C=C/C(=O)CC(=O)/C=C/c2ccc(O)c(OC)c2)ccc1O | enzyme activity | inhibitor |  | 1 µM | activity vs control | 82% |
| Cn1cc(Cl)c2c(Oc3c(F)cc(Nc4cc(Cl)nc(N)n4)cc3F)ccnc21 | cell-free assay |  | competition with immobilised ligand | 0.1 µM | remaining binding | 100% |
| COc1cc(Cl)c(C(=O)N[C@@H](CN[C@H]2CC[C@@H](N)CC2)Cc2ccc(C#N)cc2)cc1-c1ccc(CN[C@H](C)c2ccc(C)cc2)o1 | enzyme activity | inhibitor |  | 1 µM | remaining activity | 95% |
| CSc1cccnc1N1CCN(Cc2nc3ccccc3[nH]2)CC1 | cell-free assay |  | competition with immobilised ligand | 1 µM | remaining binding | 100% |
| FC(F)c1nc2ccccc2n1-c1nc(N2CCOCC2)nc(N2CCOCC2)n1 | enzyme activity | inhibitor |  | 10 µM | remaining activity | 93% |
